Data taken from ChEMBL document CHEMBL4428066, “Small Molecule Reversible Inhibitors of Bruton's Tyrosine Kinase (BTK): Structure-Activity Relationships Leading to the Identification of 7-(2-Hydroxypropan-2-yl)-4-[2-methyl-3-(4-oxo-3,4-dihydroquinazolin-3-yl)phenyl]-9H-carbazole-1-carboxamide (BMS-935177)” (J Med Chem, 2016).
The source made the active and inactive calls. The rule behind the calls is not given here.

Columns and labels:
[1] = AUC (0 to 24 hrs) in Balb/C mouse at 10 mg/kg, po; assay type: ADME, organism-based; set-up: time < 24 hr, dose 10 mg/kg, route oral; conditions: in vivo
Outline: (§1)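 Male Balb/C mice dosed orally once at 10 mg/kg in PEG300/TPGS/ethanol (90/5/5 v/v/v).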

[2] = Cmax in Balb/C mouse at 10 mg/kg, po; assay type: ADME, organism-based; set-up: dose 10 mg/kg, route oral; conditions: in vivo; outline: as §1
[3] = target: T1, Tyrosine-protein kinase BTK (Homo sapiens, UniProt Q06187); experiment: Inhibition of His-tagged full length human recombinant BTK expressed in baculovirus using fluoresceinated peptide substrate after 60 mins by fluorescent electrophoretic separation
T1 sequence (Q06187 whole entry): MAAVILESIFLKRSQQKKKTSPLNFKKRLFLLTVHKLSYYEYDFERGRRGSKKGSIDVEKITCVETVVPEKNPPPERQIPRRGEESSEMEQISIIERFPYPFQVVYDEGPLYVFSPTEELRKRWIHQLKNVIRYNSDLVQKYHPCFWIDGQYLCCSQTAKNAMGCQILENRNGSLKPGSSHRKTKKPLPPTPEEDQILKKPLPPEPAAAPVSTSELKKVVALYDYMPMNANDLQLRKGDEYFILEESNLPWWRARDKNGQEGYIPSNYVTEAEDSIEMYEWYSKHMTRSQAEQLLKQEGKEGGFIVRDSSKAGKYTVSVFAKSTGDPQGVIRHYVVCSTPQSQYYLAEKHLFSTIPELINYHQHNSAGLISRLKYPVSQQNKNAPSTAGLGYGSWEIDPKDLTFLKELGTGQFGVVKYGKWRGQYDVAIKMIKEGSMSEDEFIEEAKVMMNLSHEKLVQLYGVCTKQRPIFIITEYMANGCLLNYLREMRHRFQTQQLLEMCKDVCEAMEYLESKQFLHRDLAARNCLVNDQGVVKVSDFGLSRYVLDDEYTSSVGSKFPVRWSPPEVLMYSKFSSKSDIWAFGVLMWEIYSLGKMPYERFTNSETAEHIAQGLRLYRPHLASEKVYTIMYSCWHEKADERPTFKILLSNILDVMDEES

[4] = target: T1, Tyrosine-protein kinase BTK; experiment: Inhibition of BTK in human RamosB cells assessed as suppression of BCR/anti-IgM stimulated calcium flux pre-incubated for 1 hr followed by BCR/anti-IgM stimulation; assay type: cell-based
Homo sapiens = organism: Homo sapiens; experiment: Selectivity ratio of IC50 for GST-tagged human recombinant LCK using FITC-AHAEGIYLFKKK-NH2 as substrate to IC50 for His-tagged full length human recombinant BTK expressed in baculovirus
Outline: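 Fold selectivity is the LCK enzyme IC50 divided by the BTK enzyme IC50. The footnotes give each IC50 as the mean of three (or at least three) determinations, with some as single determinations.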

[5] = Permeability of the compound at pH 7 by PAMPA; assay type: ADME; conditions: for Papp: read-out: permeability
[6] = Toxicity in mouse administered orally as multiple day dosing schedule; conditions: in vivo, po
[7] = Drug metabolism in human liver microsomes assessed as aniline metabolite formation; assay type: ADME, Microsome
Outline: (§2)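 Compounds were incubated with human or rat liver microsomes. Metabolites were profiled for hydrolysis to the aniline and, where applicable, for N-dealkylation giving the bis-aniline.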

[8] = Drug metabolism in rat liver microsomes assessed as bis-aniline metabolite formation; assay type: ADME, Microsome; outline: as §2
[9] = Drug metabolism in human liver microsomes assessed as bis-aniline metabolite formation; assay type: ADME, Microsome; outline: as §2
[10] = Drug metabolism in rat liver microsomes assessed as aniline metabolite formation; assay type: ADME, Microsome; outline: as §2
[11] = Stability in mouse liver microsomes; assay type: ADME, Microsome
Mus musculus = experiment: Decrease in anti-KLH IgM titers in chronic Balb/C mouse KLH antibody response model at 30 mg/kg, po administered through oral gavage after 14 days by ELISA; assay type: functional, organism-based; conditions: in the assay text read “IgG” for “IgM”
Outline: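 Chronic KLH challenge model in mice with compound given by mouth. Anti-KLH IgM appears in the first week after challenge. Switching to IgG anti-KLH is evident by day 14.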

`CC(C)(O)c1ccc2c(c1)[nH]c1c(C(N)=O)ccc(-c3cccc(-n4cnc5ccccc5c4=O)c3F)c12` showed an AUC(0-t) at 24 h [1] of 19 µM·h and a Cmax [2] of 2.1 µM.

Work on `Cc1c(-c2ccc(C(N)=O)c3[nH]c4cc(C(C)(C)O)ccc4c23)cccc1N1CCc2ccccc2C1=O` yielded an IC50 [3] of 3 nM, an IC50 [4] of 26 nM and a Ratio IC50 (Homo sapiens) of 33.

For `Cc1c(-c2ccc(C(N)=O)c3[nH]c4cc(C(=O)N5CCN(C)CC5)ccc4c23)cccc1N1Cc2ccccc2C1=O`, the AUC(0-t) at 24 h [1] was 0.3 µM·h, the IC50 [3] was 5 nM and the IC50 [4] was 238 nM. For the same molecule, the Ratio IC50 (Homo sapiens) was 14 and the Cmax [2] was 0.178 µM.

Work on `Cc1c(NC(=O)c2ccc(F)cc2)cccc1-c1ccc(C(N)=O)c2[nH]c3cc(C(=O)N4CCN(C)CC4)ccc3c12` yielded an AUC(0-t) at 24 h [1] of 0.4 µM·h, an IC50 [3] of 5 nM and a Papp [5] of 14.7 ×10⁻⁶ cm/s. It also gave a Ratio IC50 (Homo sapiens) of 15 and a Cmax [2] of 0.09 µM.

For `Cc1c(-c2ccc(C(N)=O)c3[nH]c4cc(CO)ccc4c23)cccc1-n1cnc2ccccc2c1=O`, the AUC(0-t) at 24 h [1] was 14 µM·h, the IC50 [3] was 3 nM and the IC50 [4] was 22 nM. The Ratio IC50 (Homo sapiens) was 146 and the Cmax [2] was 4.65 µM.

`Cc1c(-c2ccc(C(N)=O)c3[nH]c4cc(C(C)(C)O)ccc4c23)cccc1-n1cnc2c(F)cccc2c1=O` gave an AUC(0-t) at 24 h [1] of 63 µM·h, an IC50 [3] of 2 nM and an IC50 [4] of 34 nM. The Ratio IC50 (Homo sapiens) was 88 and the Cmax [2] was 6.85 µM.

For `Cc1c(-c2ccc(C(N)=O)c3[nH]c4cc(C(C)(C)O)ccc4c23)cccc1-n1cnc2ccc(F)cc2c1=O`, the AUC(0-t) at 24 h [1] was 113 µM·h, the IC50 [3] was 7 nM and the IC50 [4] was 40 nM. It also gave a Ratio IC50 (Homo sapiens) of 52 and a Cmax [2] of 9.77 µM.

In the case of `Cc1c(NC(=O)c2ccc(F)cc2)cccc1-c1ccc(C(N)=O)c2[nH]c3cc(NC(C)C)ccc3c12`, the Activity [6] is reported as “Toxic”, the Drug metabolism [7] is reported as “Metabolite_Detected” and the AUC(0-t) at 24 h [1] is reported as 36 µM·h. The Drug metabolism [8] was “Metabolite_Detected”, the IC50 [3] was 11 nM and the Drug metabolism [9] was “Metabolite_Detected”. The permeability [5] was “Impermeable”, the Ratio IC50 (Homo sapiens) was 61 and the Drug metabolism [10] was “Metabolite_Detected”. The Cmax [2] was 7.96 µM.

Work on `Cc1c(-c2ccc(C(N)=O)c3[nH]c4cc(C(C)(C)O)ccc4c23)cccc1-n1cnc2cc(F)ccc2c1=O` yielded an AUC(0-t) at 24 h [1] of 120 µM·h, an IC50 [3] of 2 nM and an IC50 [4] of 24 nM. For the same molecule, the Ratio IC50 (Homo sapiens) was 89 and the Cmax [2] was 8.06 µM.

With `Cc1c(NC(=O)c2ccc(F)cn2)cccc1-c1ccc(C(N)=O)c2[nH]c3cc(C(=O)N4CCN(C)CC4)ccc3c12` the Drug metabolism [7] was “Metabolite_Detected”, the AUC(0-t) at 24 h [1] was 5 µM·h and the IC50 [3] was 9 nM. The Papp [5] was 58.7 ×10⁻⁶ cm/s, the Ratio IC50 (Homo sapiens) was 9 and the Drug metabolism [10] was “Metabolite_Detected”. For the same molecule, the Cmax [2] was 1.57 µM.

For `Cc1c(-c2ccc(C(N)=O)c3[nH]c4cc(C(C)(C)O)ccc4c23)cccc1N1Cc2ccc(F)cc2C1=O`, the Stability [11] was “Stable”, the Activity (Mus musculus) was “inactive” and the AUC(0-t) at 24 h [1] was 41 µM·h. The IC50 [3] was 2 nM, the IC50 [4] was 48 nM and the Ratio IC50 (Homo sapiens) was 48. It also gave a Cmax [2] of 4.41 µM.

Molecule `Cc1c(-c2ccc(C(N)=O)c3[nH]c4cc(C(C)(C)O)ccc4c23)cccc1-n1cnc2cccc(F)c2c1=O` has an AUC(0-t) at 24 h [1] of 58 µM·h, an IC50 [3] of 5 nM and an IC50 [4] of 18 nM. The Ratio IC50 (Homo sapiens) was 61 and the Cmax [2] was 6.74 µM.

With `Cc1c(-c2ccc(C(N)=O)c3[nH]c4cc(C(C)(C)O)ccc4c23)cccc1N1Cc2ccccc2C1=O` the IC50 [3] was 5 nM, the IC50 [4] was 154 nM and the Ratio IC50 (Homo sapiens) was 25.

Molecule `Cc1c(-c2ccc(C(N)=O)c3[nH]c4cc(C(C)(C)O)ccc4c23)cccc1-n1ccc2ccccc2c1=O` has an IC50 [3] of 5 nM, an IC50 [4] of 144 nM and a Ratio IC50 (Homo sapiens) of 44.
